Compounds with a hit are over-represented: about 4% of the library has one in this group of screens.
OX1R antag-1 – OX1R (human) antagonism | inhibition, % at 6.6 µM | OX1R-expressing cells, FRET antagonist read-out | O43613 | AID 485270 | hit rate 1.8% among 330,000; in the data active = inhibition mostly above about 38%, no sharp cut-off; inactive = mostly below about 40%;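 also: 0% = agonist challenge alone and 100% = reference antagonist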
Target sequence (O43613 whole entry, looked up): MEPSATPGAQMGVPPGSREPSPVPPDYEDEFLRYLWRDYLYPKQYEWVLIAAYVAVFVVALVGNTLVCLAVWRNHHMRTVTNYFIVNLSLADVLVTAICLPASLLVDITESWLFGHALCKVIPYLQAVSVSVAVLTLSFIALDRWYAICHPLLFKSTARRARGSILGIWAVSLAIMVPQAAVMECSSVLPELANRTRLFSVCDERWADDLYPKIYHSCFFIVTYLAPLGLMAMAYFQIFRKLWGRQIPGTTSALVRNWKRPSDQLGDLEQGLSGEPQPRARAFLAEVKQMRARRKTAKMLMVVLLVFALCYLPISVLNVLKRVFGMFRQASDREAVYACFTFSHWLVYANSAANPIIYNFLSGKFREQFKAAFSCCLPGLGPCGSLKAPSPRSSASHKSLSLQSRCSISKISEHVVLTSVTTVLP
TAAR1 agonist – agonists of human TAAR1. Q96RJ0. CHO RD-HGA16 TAAR1, Fluo-8 calcium fluorescence; vehicle wells 0%, saturating PEA agonist 100%. activation, % at 3 µM. hit rate 0.99% among 360,000. AID 624467;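 active = activation above the mean activation of all test compounds in the run plus 3 SD, cut at about 38% in these data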
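Signal – calcium-sensitive Fluo-8 signal, excitation 470-495, emission 515-575 nm · System – RD-HGA16 (CHO) cells co-expressing Gα16 and hTAAR1 · Incubation – 17-24 h seeding, 75 min 37 °C dye, 30 min RT · Compound dosing – 3 µM single concentration · Repeats – no replicates (n 1)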
OX1R antag-2 – antagonists of human orexin 1 receptor. O43613. CHO/OX1R cells, Fluo-8 calcium fluorescence, orexin A. inhibition, % at 5 µM. hit rate 0.43% among 330,000. AID 434989;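 active = inhibition above its plate's threshold, mean inhibition of all tested compounds on the plate plus 3 SD, cut at about 37% in these data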;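 also: 0% = orexin A challenge wells and 100% = SB-334867-A antagonist wells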
TAAR1 antag – human TAAR1 antagonism | Q96RJ0 | CHO RD-HGA16 TAAR1, Fluo-8 calcium fluorescence, antagonist | inhibition, % at 3 µM | hit rate 1.5% among 360,000 | AID 624466;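 active = inhibition above a per-plate cutoff, the mean inhibition of test compounds on that plate plus 3 SD, cut at about 49% in these data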;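 also: 0% = DMSO plus EC80 beta-PEA response and 100% = DMSO alone without agonist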
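Test system: RD-HGA16 CHO cells with stable hTAAR1 and Gα16 / Probe or stimulus: EC80 β-phenethylamine stimulus / Times: seeding 17-24 h prior, 75-min 37 °C, 30-min RT dye loading / Detection: Fluo-8 calcium-sensitive fluorescence / Read-out basis: % inhibition scaled between DMSO and EC80 PEA controls / Repeats: singlicate, one well per test compound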
CHO parental Ca – signal in parental CHO cells, OX1R antagonist counter-screen; inhibition, % at 5.6 µM; AID 463079; parental CHO-K1, ATP-induced calcium, Fluo-8 fluorescence; hit rate 0.63% among 330,000;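 active = inhibition above that plate's mean sample inhibition plus 3 SD, cut at about 26% in these data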;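 also: 0% = ATP-challenged DMSO wells and 100% = DMSO wells without ATP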
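Assay system – parental CHO cells · Reagent – ATP stimulus · Detection – intracellular calcium via Fluo-8 no-wash fluorescent dye · Evaluation – percent inhibition of ATP-evoked calcium rise, normalized to controls · Controls – ATP wells versus no-ATP DMSO wells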
Numbers without * were called inactive; x = no result shown.

SMILES	OX1R antag-1	TAAR1 agonist	OX1R antag-2	TAAR1 antag	CHO parental Ca
COc1ccc(-c2cc(C(=O)N(C)Cc3nc4ccccc4c(=O)[nH]3)c3ccccc3n2)cc1OC	13	11	23	59*	-17
Cc1ccc(NC(=S)N2CCCC2)cc1Cl	x	2	x	-31	x
NC(=O)CNC(=O)[C@@H]1CC2(CC(c3cccc([N+](=O)[O-])c3)=NO2)CN1C(=O)c1ccccc1 (stereo not given in full)	44	6	-7	-9	-6
Cn1nc(N)c2c(-c3ccc(Cl)cc3)c(C#N)c(N)nc21	43	0	-19	-1	-15
COc1ccc(-c2cc(C(=O)NCCc3ccc(S(N)(=O)=O)cc3)c3ccccc3n2)cc1	23	8	6	54*	-1
O=C(CSc1nc2ncc(Cl)cc2[nH]1)c1c[nH]c2ccccc12	22	5	6	26	16
COc1ccccc1N1C(=O)CC(Nc2ccc(N3CCOCC3)cc2)C1=O (stereo not given)	71*	1	-18	-3	5
CC1CCN(C(=S)NC(=O)c2ccco2)CC1	4	0	-8	-18	-3
COc1cc(C(=O)NCC(=O)OCc2ccc(F)cc2)cc(OC)c1OC	5	11	-14	48	-9
CSc1ccc(S(=O)(=O)NCC(=O)OCC(=O)NCCc2ccccc2)cc1[N+](=O)[O-]	37*	4	-22	-18	-19
Cc1ccc(C(=O)NC2CCCc3c2cnn3-c2ccc(F)cc2F)cn1 (stereo not given)	6	3	12	23	38*
COc1ccc(NC2=C(c3ccc(OC)cc3)C(=O)c3ccccc32)cc1	23	10	-16	36	-11
O=C(CCl)N(Cc1cc(=O)[nH]c2ccccc12)c1ccccc1	-4	0	-4	-2	-2
CCOC(=O)[C@@H]1[C@H]2COc3cc(OC)ccc3[C@H]2N2C(=O)N(c3ccc(C)cc3)C(=O)[C@]12C	1	8	-7	8	-15
Cc1cc(C)c(S(=O)(=O)c2ccccc2C)c(Cl)n1	7	3	-23	-3	-5
Nc1nc(-c2ccc(Cl)cc2)cc(C(F)(F)F)n1	14	4	-2	8	39*
COc1ccc2c(c1)[nH]c1c(=O)n(Cc3ccco3)cnc12	15	47*	-7	36	-2
Cc1[nH]c2ccccc2c1/C=N/NC(=O)c1cccc(F)c1	13	5	-14	2	6
CC(=O)Nc1ccc2nc(NC(=O)c3cccs3)sc2c1	20	2	-9	-5	-7
COC(=O)[C@@]1(Cc2ccc(F)cc2)[C@H]2c3cc(C(=O)N(C)C)n(CCc4ccccn4)c3C[C@H]2CN1C(=O)c1ccccc1	19	36	-24	2	-29
CS(=O)(=O)c1cc([N+](=O)[O-])c(Sc2nc3ccccc3[nH]2)c([N+](=O)[O-])c1	39*	21	22	9	32*
COc1ccc(-c2oc3c(c2C#CCCCCO)C(OCCO)CC3)cc1 (stereo not given)	x	1	x	-19	x
Cc1cc(C(C#N)c2cccc(Cl)c2)n2ncnc2n1 (stereo not given)	76*	12	0	41	-7
O=S(=O)(c1cccc(Br)c1)N1CCN(c2ccnc3cc(Cl)ccc23)CC1	19	4	-4	14	35*
CCc1nnc(N/N=C/c2ccc(O)c(OC)c2)n1N	59*	14	-1	-8	1
SMILES	OX1R antag-1	TAAR1 agonist	OX1R antag-2	TAAR1 antag	CHO parental Ca
CCOc1ccc(CCNC(=O)COC(=O)C2CC2)cc1OCC	12	1	-16	3	-18
Cc1nc2ccccn2c1-c1csc(Nc2cccc(O)c2)n1	x	2	x	55*	x
COc1ccc2sc(-c3ccccc3OC)c(-c3ccc(SC)cc3)c2c1	x	5	x	-28	x
CCN(CC(=O)Nc1ccc(NC(C)=O)cc1)C(=O)c1cn(-c2ccccc2)nc1-c1cccs1	x	13	x	64*	x
O=C(O)CCCNC(=O)/C(=C\C=C\c1ccccc1)NC(=O)c1ccccc1Cl	30	1	-17	-2	-13
CCn1c(SCC(=O)NC2(C#N)CCCCC2)nc2ccccc2c1=O	27	-1	-32	-16	-15
Cc1ccnc(NS(=O)(=O)c2ccc3ccccc3c2)n1	2	x	-10	x	-9
O=C(Nc1ccc(Cl)c(Cl)c1)N(CCCN1CCOCC1)Cc1cccs1	15	46*	-20	40	-8
CC(NC(=O)CSc1nnc(-c2cc3cc(Cl)ccc3o2)n1C)c1ccccc1 (stereo not given)	54*	5	-26	7	-13
COc1cc(C(=O)Nc2ccc(-c3nnc(-c4ccco4)o3)cc2)cc(OC)c1OC	10	11	-8	52*	-11
COCCNC(=O)/C(C#N)=C/c1c(N2CC(C)OC(C)C2)nc2ccccn2c1=O (stereo not given)	40	11	6	-16	-5
O=C(N/N=C/C=C\c1ccccc1[N+](=O)[O-])c1cc(-c2ccc3ccccc3c2)n[nH]1	x	2	x	53*	x
COc1ccc(/C=C2\N=C(SC)NC2=O)cc1	21	17	12	0	-3
Cc1cnc(C(=O)OCC(=O)N2c3ccccc3NC(=O)C2(C)C)cn1	19	1	-15	-3	-11
CC(NC(=O)c1cc2c(=O)n3ccccc3nc2n(CC2CCCO2)c1=N)c1ccccc1 (stereo not given)	37*	-1	-19	-2	-9
CCOC(=O)C1=C(Cn2cnc3ccccc32)NC(=O)NC1c1cc(C)ccc1C (stereo not given)	39	58*	79*	65*	95*
CN(C)S(=O)(=O)c1ccc(NC(=O)c2ccc(Br)o2)cc1	11	x	8	x	-1
Oc1ccc(Cl)cc1CNCc1ccc(Cl)cc1	15	49*	-17	8	-21
COC(=O)C1=C(C)N(Cc2ccccc2C(F)(F)F)C(=NCc2cc(OC)c(OC)c(OC)c2)NC1c1cccc(F)c1 (stereo not given)	x	10	x	-4	x
Cc1ccc([N+](=O)[O-])cc1S(=O)(=O)NCC1COc2ccccc2O1 (stereo not given)	22	5	-13	8	-20
O=C(Cn1nc(C(=O)O)c2ccccc2c1=O)Nc1ccc(Br)cc1	30	33	20	-18	-7
COC(=O)c1c(C)oc2ccc(NS(=O)(=O)c3cccs3)cc12	40*	24	-3	9	9
CN(C)/C=N/c1cc(=O)[nH]c(=O)n1CC1CC1	9	13	-17	3	-11
COc1ccccc1-c1cc(SC)c(C#N)c(=O)o1	51*	1	-7	-11	5
CC(C)CC(=NNC(=O)c1ccncc1)c1cc(Cl)ccc1O	x	27	x	2	x
C[C@@H]1CN([C@@H](C)CO)C(=O)CCCn2nncc2CO[C@@H]1CN(C)S(=O)(=O)c1cccc(C#N)c1	x	1	x	-3	x
O=C(CCC(=O)OCc1ccc(C(=O)Oc2ccccc2)cc1)Nc1cccc2ccccc12	14	8	-12	49*	-15
COC(=O)CCN(C(=O)c1cc([N+](=O)[O-])cc([N+](=O)[O-])c1)c1ccccn1	66*	14	-17	13	1

High-throughput results: PubChem, The Scripps Research Institute Molecular Screening Center
